pIC50: −log10 of the molar value. ≈ marks a conversion by molar mass, not a printed value. Calls of active or inactive are those of the source. No cut-off for these calls is given here.

For data set [1], the system named is NCI-H661. In words: Antiproliferative activity against human NCI-H661 cells after 48 hrs in presence of beta-glucuronidase. Particulars: NCI-H661, 48 h. Format: functional, cell-based. The procedure, abridged:
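NCI-H661 cells in RPMI 1640 + 10% FCS (37 °C, 5% CO2); E. coli β-glucuronidase added to culture medium at 40 U/ml. 4 × 10^3 cells/well plated 24 h before compound, 48 h treatment, then XTT added and 4 h further incubation at 37 °C; absorbance at 480 nm. Three experiments in triplicate, standard deviation shown.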

A short description of data set [2]: Stability in 0.02M phosphate buffer at pH 2.1 after 72 hrs. The class given is physicochemical. Particulars: pH 2.1, 72 h. The procedure, abridged: (§1)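 Compounds held in 0.02 M phosphate buffer (pH 2.1 or pH 7 as per line) at 37 °C for 72 h; degradation followed by HPLC with UV detection.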
Data set [3] can be described thus: Stability in 0.02M phosphate buffer at pH 7 after 72 hrs. Format: physicochemical. Particulars: pH 7, 72 h. The procedure, abridged:
as §1

The nature of data set [4]: Aqueous solubility in phosphate buffer at pH 7. Format: physicochemical. The procedure, abridged:
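Solubility in 0.02 M phosphate buffer, pH 7; sample filtered through 0.45 µm filter, diluted in HPLC phase and quantified by HPLC (UV) against a calibration curve of 0.1–0.025 mg/mL prepared from a DMSO stock diluted in the same buffer.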

Data set [5] deals with Histone deacetylase (Homo sapiens) (UniProt Q13547+O15379+Q9UBN7+Q92769+Q9UQL6+Q8WUI4+Q9BY41+Q96DB2+P56524+Q9UKV0+Q969S8). As to the kind of experiment: Inhibition of HDAC in human NCI-H661 cells assessed as histone H4 acetylation after 6 hrs in presence of beta-glucuronidase by Western blot analysis. Format: cell-based. The procedure, abridged:
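NCI-H661 cells (5 × 10^5) exposed 6 h with β-glucuronidase (40 U/ml) in medium; compounds at 100 µM, TSA control 100 nM, DMSO 0.1%. Laemmli buffer lysis, sonication, SDS–PAGE; blots probed with rabbit polyclonal anti-acetyl-histone H4 (1/500), α-tubulin loading control (1/2000), HRP secondaries (1/5000), ECL detection.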

Data set [6] has as its system NCI-H661. In words: Antiproliferative activity against human NCI-H661 cells after 48 hrs. The class given is functional, cell-based. The essentials: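 NCI-H661 NSCLC cells grown in RPMI 1640 + 10% FCS, 37 °C, 5% CO2; 4 × 10^3 cells/well seeded, grown 24 h, then exposed to compound for 48 h without β-glucuronidase. XTT labeling mixture added, further 4 h at 37 °C, absorbance read at 480 nm. Three experiments in triplicate; standard deviation shown.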

Data set [7] is described as follows: Stability in cell culture medium in presence of 10% foetal calf serum. The class given is ADME. Particulars: cattle. The procedure, abridged: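 Incubation in cell culture medium supplemented with 10% foetal calf serum at 37 °C; solution monitored by HPLC (UV detection) over 72 h.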

One may read the pIC50 as the IC50 on a negative log10 scale, so that one unit is a factor of ten. As usually defined, the solubility is the concentration that dissolves in the medium under given conditions. The low end stands for little dissolved substance, the high end for much dissolved substance. On to `CC(=O)Nc1ccc(C(=O)Nc2ccccc2NC(=O)O[C@@H]2O[C@H](C(=O)O)[C@@H](O)[C@H](O)[C@H]2O)cc1`, for which, in data set [1], the pIC50 is 4.70. Further, the Stability result in data set [2], in data set [3] and in data set [7] was “Stable” each time. The compound further displayed a solubility in data set [4] of 1000 µg/mL (≈ 2040 µM). In addition, the result in data set [5] was Active. For the same compound, the outcome in data set [6] was inactive.

For `CC(=O)Nc1ccc(C(=O)Nc2ccccc2NC(=O)OCc2ccc(O[C@@H]3O[C@H](C(=O)O)[C@@H](O)[C@H](O)[C@H]3O)c([N+](=O)[O-])c2)cc1`, the negative logarithm of the IC50 (pIC50) in data set [1] was 4.70. Also, the Stability entry in data set [2], in data set [3] and in data set [7] was “Stable” each time. In data set [4], this compound returned a solubility of 1000 µg/mL (≈ 1560 µM). For the same compound, in data set [5], the result was Active. Moreover, the result in data set [6] was inactive.

With `CC(=O)Nc1ccc(C(=O)Nc2ccccc2N)cc1` [TACEDINALINE], in data set [4], the solubility amounted to 80 µg/mL (≈ 297 µM). In addition, the pIC50 in data set [6] (NCI-H661, 48 h) was 4.70.

Values taken from ChEMBL document CHEMBL1139399, “Synthesis and biological evaluation of glucuronide prodrugs of the histone deacetylase inhibitor CI-994 for application in selective cancer chemotherapy” (Bioorg Med Chem, 2008).
